Measurements reported in ChEMBL document CHEMBL4699638, “A Multipronged Approach Establishes Covalent Modification of β-Tubulin as the Mode of Action of Benzamide Anti-cancer Toxins” (J Med Chem, 2020).
The source made the active and inactive calls. The calls are words filed in the database; no cut-off is given here.

What was measured:
[1] = (§1) Anticancer activity against mouse 319N1 cells assessed as reduction in cell viability measured after 72 hrs by celltiter-glo assay; assay type: functional, cell-based; conditions: 319N1, 72 h
In short: (§2)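 Cells seeded in duplicate at 10,000 per well in DMEM with 5% FBS and incubated overnight. Compounds were then added as a 10-point dose response. After 72 h, viability was read by CellTiter-Glo luminescence, with the reagent diluted 1:1 in PBS/1% Triton-X. Values were normalized to DMSO-treated cells and IC50 was derived from curve fitting.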

[2] = test system: 518T2; test: Binding affinity to beta-tubulin in mouse 518T2 cells at 0.1 to 50 uM measured after 1.5 hrs using Alexa Fluor 532 dye by copper-mediated click reaction based SDS PAGE analysis; assay type: cell-based; conditions: dose microM 0.1-50, time 1.5 hrs
In short: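 Competition assay in 518T2 cells (1 million per well, DMEM with 5% FBS). Test analogs in DMSO were dispensed first at 100 nM to 50 μM and the cells plated onto them. The next day, alkyne probe (5 μM) was added for 1.5 h at 37 °C. Lysis was in 1% SDS HEPES buffer, followed by a click reaction with fluorescent azide, SDS-PAGE, and EC50 from displacement of the p50 band.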

[3] = Anticancer activity against mouse 319N1 clone C cells assessed as reduction in cell viability measured after 72 hrs by celltiter-glo assay; assay type: functional, cell-based; conditions: 319N1, 72 h; in short: as §2
[4] = test system: 518T2; test: Binding affinity to beta-tubulin in mouse 518T2 cells at 0.05 to 50 uM measured after 1.5 hrs using Alexa Fluor 532 dye by copper-mediated click reaction based SDS PAGE analysis; assay type: cell-based; conditions: dose microM 0.05-50, time 1.5 hrs
In short: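 518T2 cells were plated at 1 million per well in DMEM with 5% FBS. The next day, alkyne probe in DMSO was added at 50 nM to 50 μM for 1.5 h at 37 °C in 5% CO2. Cells were washed, lysed in 1% SDS buffer (50 mM HEPES pH 7.4, 10 mM KCl, 2 mM MgCl2, benzonase), click-reacted with Alexa Fluor 532 azide and resolved by SDS-PAGE fluorescence.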

[5] = test system: 518T2; test: Binding affinity to beta-tubulin in mouse 518T2 cells measured after 1.5 hrs using diazo biotin azide dye by silver staining based based SDS PAGE analysis; assay type: cell-based
In short: (§3)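 518T2 cells were grown at large scale (100 mg protein per condition) and treated with covalent or non-covalent alkyne probe. Lysates were clicked to 100 μM diazo biotin azide, acetone-precipitated, resolubilized in 4% SDS/PBS, and captured on streptavidin beads for 1 h at 25 °C. Eluates were run on silver-stained SDS-PAGE or analyzed by nano-LC-MS/MS (Orbitrap, HCD). Peptide abundance was normalized to the non-covalent probe sample.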

[6] = target: Tubulin beta-5 chain (Mus musculus) (UniProt P99024); test: Binding affinity to beta5-tubulin in mouse 518T2 cells measured after 1.5 hrs by LC-MS/MS analysis; assay type: cell-based; in short: as §3
[7] = target: Tubulin beta-5 chain (Mus musculus) (UniProt P99024); test: Binding affinity to beta5-tubulin (217 to 241 residues) in mouse 518T2 cells measured after 1.5 hrs by LC-MS/MS analysis; assay type: cell-based; in short: as §3
[8] = test system: 319N1; test: as §1; assay type: functional, cell-based; in short: as §2
[9] = Anticancer activity against mouse 984NA cells assessed as reduction in cell viability measured after 72 hrs by celltiter-glo assay; assay type: functional, cell-based; in short: as §2
[10] = Anticancer activity against mouse 518T2 cells assessed as reduction in cell viability measured after 72 hrs by celltiter-glo assay; assay type: functional, cell-based; conditions: 518T2, 72 h; in short: as §2
[11] = test system: NCI-H889; test: Anticancer activity against human NCI-H889 cells assessed as reduction in cell viability measured after 72 hrs by celltiter-glo assay; assay type: functional, cell-based
[12] = test system: NCI-H2107; test: Anticancer activity against human NCI-H2107 cells assessed as reduction in cell viability measured after 72 hrs by celltiter-glo assay; assay type: functional, cell-based
[13] = test system: NCI-H128; test: Anticancer activity against human NCI-H128 cells assessed as reduction in cell viability measured after 72 hrs by celltiter-glo assay; assay type: functional, cell-based

Sequence of Tubulin beta-5 chain (Mus musculus) (P99024 whole entry, the tested form may be a part): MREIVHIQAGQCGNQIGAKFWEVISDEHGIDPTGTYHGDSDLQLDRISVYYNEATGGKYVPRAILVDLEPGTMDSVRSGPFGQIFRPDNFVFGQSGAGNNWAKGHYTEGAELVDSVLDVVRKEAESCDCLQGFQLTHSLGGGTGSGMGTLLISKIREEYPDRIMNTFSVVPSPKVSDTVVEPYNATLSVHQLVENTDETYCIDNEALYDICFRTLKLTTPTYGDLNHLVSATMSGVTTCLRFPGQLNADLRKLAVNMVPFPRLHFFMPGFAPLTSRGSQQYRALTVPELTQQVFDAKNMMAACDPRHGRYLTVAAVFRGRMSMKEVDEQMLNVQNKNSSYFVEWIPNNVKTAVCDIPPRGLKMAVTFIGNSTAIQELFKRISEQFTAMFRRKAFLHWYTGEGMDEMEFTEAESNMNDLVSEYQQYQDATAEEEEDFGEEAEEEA

SMILES: O=C(c1ccc(Cl)c([N+](=O)[O-])c1)N1CCN(c2cccc(Br)c2)CC1
- IC50 [1]: 0.866 µM
- beta-tubulin binding (probe competition, active/inactive) [2]: Active

SMILES: Cc1ccc(Cl)cc1N1CCN(C(=O)c2ccc(Cl)c([N+](=O)[O-])c2)CC1
- beta-tubulin binding (probe competition, active/inactive) [2]: Active
- IC50 [3]: 1.48 µM

SMILES: C#CCOc1cccc(N2CCN(C(=O)c3ccc(Cl)c([N+](=O)[O-])c3)CC2)c1
- IC50 [1]: 1.19 µM
- Activity [4]: Active
- Activity [5]: Active
- Activity [6]: Active
- Activity [7]: Active

SMILES: O=C(c1ccc(Cl)c([N+](=O)[O-])c1)N1CCN(c2cc(Cl)ccc2Cl)CC1
- IC50 [1]: 0.458 µM

SMILES: N#Cc1cccc(N2CCN(C(=O)c3ccc(Cl)c([N+](=O)[O-])c3)CC2)c1
- IC50 [1]: 0.593 µM

SMILES: Cc1ccc(Cl)cc1N1CCN(C(=O)c2cccc([N+](=O)[O-])c2Cl)CC1
- IC50 [1]: 12.4 µM

SMILES: O=C(c1ccc(Cl)c([N+](=O)[O-])c1)N1CCN(c2ccccc2Cl)CC1
- IC50 [1]: 2.95 µM
- beta-tubulin binding (probe competition, active/inactive) [2]: Active

SMILES: CC[C@]1(O)C[C@H]2CN(CCc3c([nH]c4ccccc34)[C@@](C(=O)OC)(c3cc4c(cc3OC)N(C=O)[C@H]3[C@@](O)(C(=O)OC)[C@H](OC(C)=O)[C@]5(CC)C=CCN6CC[C@]43[C@@H]65)C2)C1
- beta-tubulin binding (probe competition, active/inactive) [2]: inactive

SMILES: Cc1ccc(Cl)cc1N1CCN(C(=O)c2ccc(I)c([N+](=O)[O-])c2)CC1
- beta-tubulin binding (probe competition, active/inactive) [2]: Active

SMILES: O=C(c1ccc(Cl)cc1)N1CCN(c2ccccc2)CC1
- Activity [8]: inactive

SMILES: O=C(c1ccc(Cl)c([N+](=O)[O-])c1)N1CCN(c2ccccc2F)CC1
- IC50 [1]: 7.94 µM

SMILES: Cc1ccc(Cl)cc1N1CCN(C(=O)c2ccc(F)c([N+](=O)[O-])c2)CC1
- beta-tubulin binding (probe competition, active/inactive) [2]: Active

SMILES: O=C(c1ccc(Cl)c([N+](=O)[O-])c1)N1CCN(c2ccccc2)CC1
- IC50 [1]: 3.21 µM
- IC50 [9]: 3.21 µM
- IC50 [10]: 3.21 µM
- Activity [11]: Active
- Activity [12]: Active
- Activity [13]: Active
- beta-tubulin binding (probe competition, active/inactive) [2]: Active

SMILES: Cc1ccc(Cl)cc1N1CCN(C(=O)c2ccc(OC(F)(F)F)c([N+](=O)[O-])c2)CC1
- IC50 [1]: 0.02 µM

SMILES: O=C(c1ccc(Cl)c([N+](=O)[O-])c1)N1CCN(c2ccc(F)cc2F)CC1
- IC50 [1]: 24.7 µM

SMILES: O=C(c1ccc(Cl)c([N+](=O)[O-])c1)N1CCN(c2ccc(F)cc2)CC1
- IC50 [1]: 21.1 µM
